pEC50: −log10 of the molar value.

T1 sequence (P54619 whole entry partner): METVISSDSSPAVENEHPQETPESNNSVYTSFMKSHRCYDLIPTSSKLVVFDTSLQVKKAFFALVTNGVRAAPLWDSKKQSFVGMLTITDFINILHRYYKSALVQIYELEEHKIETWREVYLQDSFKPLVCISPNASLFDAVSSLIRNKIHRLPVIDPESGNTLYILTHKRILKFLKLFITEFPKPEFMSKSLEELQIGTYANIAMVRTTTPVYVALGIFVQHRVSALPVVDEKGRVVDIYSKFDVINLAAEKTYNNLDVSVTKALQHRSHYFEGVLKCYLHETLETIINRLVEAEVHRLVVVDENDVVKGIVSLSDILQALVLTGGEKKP
T1 sequence (P54646 whole entry): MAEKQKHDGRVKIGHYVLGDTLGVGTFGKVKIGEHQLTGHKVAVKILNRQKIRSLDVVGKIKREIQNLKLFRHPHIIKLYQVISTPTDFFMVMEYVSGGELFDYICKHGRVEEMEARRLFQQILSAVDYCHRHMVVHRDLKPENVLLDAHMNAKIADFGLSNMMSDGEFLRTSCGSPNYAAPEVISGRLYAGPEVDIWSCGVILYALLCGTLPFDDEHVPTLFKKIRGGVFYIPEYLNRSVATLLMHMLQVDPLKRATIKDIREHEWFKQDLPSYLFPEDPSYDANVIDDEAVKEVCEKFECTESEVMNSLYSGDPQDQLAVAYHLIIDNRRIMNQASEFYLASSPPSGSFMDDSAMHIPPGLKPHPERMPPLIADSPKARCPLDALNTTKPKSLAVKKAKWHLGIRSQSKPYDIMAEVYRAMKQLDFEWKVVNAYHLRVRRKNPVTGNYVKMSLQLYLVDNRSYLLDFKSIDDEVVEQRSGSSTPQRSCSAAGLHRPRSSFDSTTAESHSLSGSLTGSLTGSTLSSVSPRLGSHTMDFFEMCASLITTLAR
T1 sequence (Q9Y478 2-270 partner limits assumed): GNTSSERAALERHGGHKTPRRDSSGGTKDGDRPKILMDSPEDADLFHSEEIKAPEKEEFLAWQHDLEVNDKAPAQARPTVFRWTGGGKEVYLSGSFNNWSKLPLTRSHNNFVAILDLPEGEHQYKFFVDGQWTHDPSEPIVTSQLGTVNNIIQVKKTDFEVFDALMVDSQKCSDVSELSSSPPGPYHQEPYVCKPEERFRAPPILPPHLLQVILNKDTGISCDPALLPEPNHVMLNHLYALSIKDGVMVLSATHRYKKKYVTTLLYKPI

The first series relates to Mus musculus. The series is described as follows: In vivo agonist activity at AMPK C57BL/6 mouse assessed as inhibition of de novo lipogenesis at 100 mg/kg, po administered via gavage. Format: functional. The conditions noted are these: C57BL/6, po.
Turning to `O=C(O)CSc1nc2cc(-c3ccc(-c4ccccc4)cc3)c(Cl)cc2[nH]1`, the inhibition in vivo (commonly the relative decrease from the control value, in per cent) at 100 mg/kg came out at 20%.

A further series concerns the target T1, AMPK alpha2/beta1/gamma1 (Homo sapiens) (UniProt P54646+P54619+Q9Y478). As to the kind of experiment: Agonist activity at human recombinant phosphorylated AMPK complex 7 alpha2/beta1/gamma1 expressed in baculovirus infected Sf21 cells assessed as phosphorylation of 5-FAM-labeled SAMS substrate at 50 uM preincubated for 30 mins in presence of AMPK activator followed by substrate addition measured after 60 mins relative to AMP.
Settings: not given
An outline of the steps:
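Activation of pAMPK7 is reported as percent activation at 50 μM, taken from 10-point titrations and averaged over at least two experiments.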
In the case of `O=C(O)CCc1nc2cc(Cl)c(Br)cc2[nH]1`, the %max turned out to be 44%.
`Cc1cc2nc(CCC(=O)O)[nH]c2cc1C`: the %max came to 19%.
As to `O=C(O)c1ccc(Sc2nc3cc(Cl)c(Cl)cc3[nH]2)cc1`, the %max turned out to be 35%.
The same measure, in the same setting: with `O=C(O)CCc1nc2ccccc2[nH]1` the figure was 14%; with `O=C(O)c1ccccc1-c1nc2cc(Cl)c(Cl)cc2[nH]1`, 6%; with `O=C(O)CCc1nc2cc(Cl)ccc2[nH]1`, 41%.
Regarding `O=C(O)CC[S+]([O-])c1nc2cc(Cl)c(Cl)cc2[nH]1` (configuration not stated), the %max was found to be 15%.
For `O=C(O)CCc1nc2cc(Cl)c(Cl)cc2[nH]1`, the %max was determined as 78%.
Regarding `O=C(O)c1csc(Sc2nc3cc(Cl)c(Cl)cc3[nH]2)n1`, the %max was 76%.
Consider `O=C(O)CCSc1nc2cc(Cl)c(Cl)cc2[nH]1`, for which the %max was 130%.
Same read-out and setting: in the case of `O=C(O)Cc1cccc(Sc2nc3cc(Cl)c(Cl)cc3[nH]2)c1` it was 140%; in that of `O=C(O)c1cccc(-c2nc3cc(Cl)c(Cl)cc3[nH]2)c1`, 10%; in that of `O=C(O)CCc1nc2cc(Cl)c(-c3ccc(-c4ccccc4)cc3)cc2[nH]1`, 130%.
Regarding `O=C(O)c1cccc(Sc2nc3cc(Cl)c(Cl)cc3[nH]2)c1`, the %max turned out to be 150%.
Consider `O=C(O)CSc1nc2cc(Cl)c(Cl)cc2[nH]1`, for which the %max is 130%.
For `O=C(O)CCc1nc2cc(Cl)c(-c3ccccc3)cc2[nH]1`, the %max was 130%.
As for `COc1ccc2[nH]c(CCC(=O)O)nc2c1`, the %max amounted to 14%.
Take `O=C(O)c1ccccc1Sc1nc2cc(Cl)c(Cl)cc2[nH]1`: the %max was 130%.

In another series the target is AMPK alpha2/beta1/gamma1 (Homo sapiens, UniProt P54619+P54646+Q9Y478). As to the kind of experiment: Agonist activity at human recombinant phosphorylated AMPK complex 7 alpha2/beta1/gamma1 expressed in baculovirus infected Sf21 cells assessed as phosphorylation of 5-FAM-labeled SAMS substrate preincubated for 30 mins in presence of AMPK activator followed by substrate addition measured after 60 mins.
Sequence of AMPK alpha2/beta1/gamma1 (P54646 whole entry): as the sequence (P54646 whole entry) above
Sequence of AMPK alpha2/beta1/gamma1 (P54619 whole entry): as the sequence (P54619 whole entry partner) above
Sequence of AMPK alpha2/beta1/gamma1 (Q9Y478 whole entry): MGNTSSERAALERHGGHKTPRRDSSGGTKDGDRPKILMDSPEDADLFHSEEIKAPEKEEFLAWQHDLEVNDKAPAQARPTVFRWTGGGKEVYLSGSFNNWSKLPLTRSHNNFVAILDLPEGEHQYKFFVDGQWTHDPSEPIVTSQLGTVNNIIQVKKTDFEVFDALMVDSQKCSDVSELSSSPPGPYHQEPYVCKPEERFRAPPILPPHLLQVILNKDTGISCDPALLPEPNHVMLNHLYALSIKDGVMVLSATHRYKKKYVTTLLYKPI
Settings: not given
An outline of the steps: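 Recombinant phosphorylated human AMPK complex; agonist tested as a 10-point titration up to 50 μM (∼2 nM to 50 μM in some series, ∼0.8 nM to 16 μM in others). EC50 is the average of at least two experiments. Percent maximum activation is the highest activation seen over the titration range, or the level at 50 μM.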
Take `O=C(O)c1cccc(Sc2nc3cc(-c4ccc(-c5ccccc5O)cc4)c(Cl)cc3[nH]2)c1`: the pEC50 (commonly the negative decadic logarithm of the EC50, by convention in mol/L) is 7.54.
On the same count and under the same terms, in the case of `Cc1ccc(Oc2nc3cc(-c4ccc(-c5ccccc5O)cc4)c(Cl)cc3[nH]2)cc1C(=O)O` it was 8.52; in that of `O=C(O)CSc1nc2cc(-c3ccc(-c4ccccc4)cc3)c(Cl)cc2[nH]1`, 6.82.
Take `Cc1ccc(Oc2nc3cc(C#Cc4ccccc4)c(Cl)cc3[nH]2)cc1C(=O)O`: the pEC50 is 8.15.
Consider `O=C(O)c1cc(Oc2nc3cc(-c4ccc(-c5ccccc5)cc4)c(Cl)cc3[nH]2)ccc1Cl`, for which the pEC50 was 7.49.
For the molecule `O=C(O)c1cc(Oc2nc3cc(C#Cc4ccccc4)c(Cl)cc3[nH]2)ccc1Cl`, the pEC50 was 7.82.
As to `O=C(O)CCc1nc2cc(Cl)c(Cl)cc2[nH]1`, the pEC50 is 4.44.
For `O=C(O)c1csc(Sc2nc3cc(Cl)c(Cl)cc3[nH]2)n1`, the pEC50 was 5.59.
Consider `O=C(O)CCSc1nc2cc(Cl)c(Cl)cc2[nH]1`, for which the pEC50 is 5.07.
As for `O=C(O)c1cccc(Oc2nc3cc(-c4ccc(-c5ccccc5)cc4)c(Cl)cc3[nH]2)c1`, the pEC50 is 7.21.
On the same count and under the same terms, in the case of `O=C(O)CSc1nc2cc(C#Cc3ccccc3)c(Cl)cc2[nH]1` it was 6.70.
The same measure, in the same setting: with `O=C(O)Cc1cccc(Sc2nc3cc(Cl)c(Cl)cc3[nH]2)c1` the figure was 5.54; with `O=C(O)CCc1nc2cc(Cl)c(-c3ccc(-c4ccccc4)cc3)cc2[nH]1`, 5.22; with `Cc1ccc(Oc2nc3cc(-c4ccc(-c5ccn[nH]5)cc4)c(Cl)cc3[nH]2)cc1C(=O)O`, 7.96.
Take `O=C(O)c1cccc(Sc2nc3cc(Cl)c(Cl)cc3[nH]2)c1`: the pEC50 is 5.13.
As for `O=C(O)CSc1nc2cc(Cl)c(Cl)cc2[nH]1`, the negative logarithm of the EC50 (pEC50) is 5.40.
On to `O=C(O)c1cccc(Sc2nc3cc(-c4ccc(-c5ccccc5)cc4)c(Cl)cc3[nH]2)c1`, for which the pEC50 was 6.10.
Consider `O=C(O)CCc1nc2cc(Cl)c(-c3ccccc3)cc2[nH]1`, for which the pEC50 is 5.10.
Consider `Cc1ccc(Oc2nc3cc(-c4ccc5c(ccn5C)c4)c(Cl)cc3[nH]2)cc1C(=O)O`, for which the pEC50 is 8.70.
Consider `O=C(O)c1ccccc1Sc1nc2cc(Cl)c(Cl)cc2[nH]1`, for which the pEC50 was 5.09.

Another series has as its target T1, AMPK alpha2/beta1/gamma1 (Homo sapiens). The series is described as follows: Agonist activity at human recombinant phosphorylated AMPK complex 7 alpha2/beta1/gamma1 expressed in baculovirus infected Sf21 cells assessed as phosphorylation of 5-FAM-labeled SAMS substrate at 0.002 to 50 uM preincubated for 30 mins in presence of AMPK activator followed by substrate addition measured after 60 mins relative to AMP.
Settings: not given
An outline of the steps:
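Recombinant human pAMPK complexes were titrated at 10 points over about 2 nM to 50 μM. EC50 is the average of at least two experiments. %max is the highest activation seen within that range.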
With `O=C(O)c1cccc(Sc2nc3cc(-c4ccc(-c5ccccc5O)cc4)c(Cl)cc3[nH]2)c1`, the %max amounted to 100%.
For `O=C(O)CSc1nc2cc(-c3ccc(-c4ccccc4)cc3)c(Cl)cc2[nH]1`, the %max turned out to be 260%.
Consider `O=C(O)CSc1nc2cc(C#Cc3ccccc3)c(Cl)cc2[nH]1`, for which the %max was 320%.
In the case of `O=C(O)c1cccc(Sc2nc3cc(-c4ccc(-c5ccccc5)cc4)c(Cl)cc3[nH]2)c1`, the %max was 200%.

Another series has as its system Mus musculus. As to the kind of experiment: In vivo agonist activity at AMPK in C57BL/6 mouse assessed as inhibition of de novo lipogenesis at 30 mg/kg, ip. The conditions noted are these: C57BL/6, ip. It counts as functional.
Take `O=C(O)CSc1nc2cc(-c3ccc(-c4ccccc4)cc3)c(Cl)cc2[nH]1`: the inhibition in vivo at 30 mg/kg turned out to be 40%.

Test system in the next series: not listed separately
The series is described as follows: Plasma clearance in C57BL/6 mouse by LC-MS/MS analysis. Format: ADME.
Settings: not given
The method in brief: (§1)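 C57BL/6 mice were dosed 2 mg/kg IV and 10 mg/kg PO. Reported parameters: plasma clearance, Vdss, terminal t1/2, Cmax, tmax and oral bioavailability F. AUCN is the plasma AUC after PO dosing normalized to dose.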
Consider `O=C(O)CSc1nc2cc(-c3ccc(-c4ccccc4)cc3)c(Cl)cc2[nH]1`, for which the clearance (as a rule, the volume of plasma or blood freed of the substance per unit of time) was determined as 60 mL/min/kg.

Test system in a further series: not listed separately
As to the kind of experiment: Terminal half life in C57BL/6 mouse by LC-MS/MS analysis. The conditions noted are these: in vivo, read-out: beta t1/2 (converted). It counts as ADME. An outline of the steps: as §1
With `O=C(O)CSc1nc2cc(-c3ccc(-c4ccccc4)cc3)c(Cl)cc2[nH]1`, the half-life was 2.8 h.

Test system in another series: not listed separately
As to the kind of experiment: Oral bioavailability in C57BL/6 mouse by LC-MS/MS analysis. Format: ADME, organism-based. The conditions noted are these: in vivo. An outline of the steps: as §1
For `O=C(O)CSc1nc2cc(-c3ccc(-c4ccccc4)cc3)c(Cl)cc2[nH]1`, the bioavailability (commonly dose-corrected exposure relative to a reference, in per cent) was 7%.

Test system in a further series: not listed separately
As to the kind of experiment: Volume of distribution at steady state in C57BL/6 mouse by LC-MS/MS analysis. Format: ADME. The conditions noted are these: in vivo, read-out: Vdss. The method in brief: as §1
`O=C(O)CSc1nc2cc(-c3ccc(-c4ccccc4)cc3)c(Cl)cc2[nH]1`: the Vd was 6.7 L/kg.

Another series concerns Mus musculus. As to the kind of experiment: Dose normalized AUC in po dosed C57BL/6 mouse administered via gavage by LC-MS/MS analysis. Format: ADME, organism-based. The note with it: in vivo. The method in brief:
as §1
Consider `O=C(O)CSc1nc2cc(-c3ccc(-c4ccccc4)cc3)c(Cl)cc2[nH]1`, for which the AUC/dose worked out at 0.05 µM·kg·h/mg.

Test system in a further series: not listed separately
As to the kind of experiment: Plasma clearance in BCRP knockout mouse by LC-MS/MS analysis. Format: ADME.
Settings: not given
`O=C(O)CSc1nc2cc(-c3ccc(-c4ccccc4)cc3)c(Cl)cc2[nH]1` had a clearance of 2.9 mL/min/kg.

Test system in the next series: not listed separately
The series is described as follows: Terminal half life in BCRP knockout mouse by LC-MS/MS analysis. Format: ADME. The conditions noted are these: in vivo, read-out: beta t1/2 (converted).
As to `O=C(O)CSc1nc2cc(-c3ccc(-c4ccccc4)cc3)c(Cl)cc2[nH]1`, the half-life is 10.8 h.

Test system in the next series: not listed separately
As to the kind of experiment: Oral bioavailability in BCRP knockout mouse by LC-MS/MS analysis. The conditions noted are these: in vivo. It counts as ADME, organism-based.
For `O=C(O)CSc1nc2cc(-c3ccc(-c4ccccc4)cc3)c(Cl)cc2[nH]1`, the bioavailability was found to be 77%.

Test system in another series: not listed separately
The series is described as follows: Volume of distribution at steady state in BCRP knockout mouse by LC-MS/MS analysis. Format: ADME. The note with it: in vivo, read-out: Vdss.
`O=C(O)CSc1nc2cc(-c3ccc(-c4ccccc4)cc3)c(Cl)cc2[nH]1`: the Vd was 2.6 L/kg.

The next series has as its system Mus musculus. As to the kind of experiment: Dose normalized AUC in BCRP knockout mouse administered through oral gavage by LC-MS/MS analysis. It counts as ADME. The conditions noted are these: in vivo.
Molecule `O=C(O)CSc1nc2cc(-c3ccc(-c4ccccc4)cc3)c(Cl)cc2[nH]1` displayed an AUC/dose of 11.4 µM·kg·h/mg.

Another series deals with T1, AMPK alpha2/beta1/gamma1 (Homo sapiens). As to the kind of experiment: Agonist activity at human recombinant phosphorylated AMPK complex 7 alpha2/beta1/gamma1 expressed in baculovirus infected Sf21 cells assessed as phosphorylation of 5-FAM-labeled SAMS substrate at 0.0008 to 16 uM preincubated for 30 mins in presence of AMPK activator followed by substrate addition measured after 60 mins relative to AMP.
Settings: not given
The method in brief: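 Recombinant human pAMPK7 was titrated at 10 points over about 0.8 nM to 16 μM. EC50 is the average of at least two experiments. Percent maximum activation is the highest activation seen within that range.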
Take `Cc1ccc(Oc2nc3cc(-c4ccc(-c5ccccc5O)cc4)c(Cl)cc3[nH]2)cc1C(=O)O`: the %max came out at 230%.
As to `Cc1ccc(Oc2nc3cc(C#Cc4ccccc4)c(Cl)cc3[nH]2)cc1C(=O)O`, the %max turned out to be 240%.
Take `O=C(O)c1cc(Oc2nc3cc(-c4ccc(-c5ccccc5)cc4)c(Cl)cc3[nH]2)ccc1Cl`: the %max was 310%.
Turning to `O=C(O)c1cc(Oc2nc3cc(C#Cc4ccccc4)c(Cl)cc3[nH]2)ccc1Cl`, the %max amounted to 250%.
On to `O=C(O)c1cccc(Oc2nc3cc(-c4ccc(-c5ccccc5)cc4)c(Cl)cc3[nH]2)c1`, for which the %max was determined as 260%.
In the case of `Cc1ccc(Oc2nc3cc(-c4ccc(-c5ccn[nH]5)cc4)c(Cl)cc3[nH]2)cc1C(=O)O`, the %max was determined as 260%.
On the same count and under the same terms, with `Cc1ccc(Oc2nc3cc(-c4ccc5c(ccn5C)c4)c(Cl)cc3[nH]2)cc1C(=O)O` the figure was 340%.

Test system in another series: not listed separately
The series is described as follows: Apparent permeability of compound in pig LLC-PK1 cells by HPLC analysis. Format: ADME, cell-based, Sus scrofa. The conditions noted are these: llc-pk1. The method in brief:
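LLC-PK1 monolayer on polycarbonate filter. Compound in HBSS added to the apical or basolateral side. Both sides sampled at end of incubation and quantified by HPLC. Papp is the mean of A→B and B→A values.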
As to `O=C(O)CSc1nc2cc(-c3ccc(-c4ccccc4)cc3)c(Cl)cc2[nH]1`, the Papp entry is “Permeable”.

(Values after ChEMBL document CHEMBL4024751, “Hit-to-Lead Optimization and Discovery of 5-((5-([1,1'-Biphenyl]-4-yl)-6-chloro-1H-benzo[d]imidazol-2-yl)oxy)-2-methylbenzoic Acid (MK-3903): A Novel Class of Benzimidazole-Based Activators of AMP-Activated Protein Kinase” (J Med Chem, 2017).)
